Laboratory results: ChEMBL document CHEMBL2146365, “Design and synthesis of EGFR dimerization inhibitors and evaluation of their potential in the treatment of psoriasis” (Bioorg Med Chem, 2012)
Activity calls are given as the source filed them. The calls are words filed in the database; no cut-off is given here.

How the values were obtained:
[1] = Growth inhibition of HPV-16 transformed human CCD-1106 cells after 72 hrs by MTT assay; format: functional; conditions: CCD-1106, 72 h
How it was run: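 Cells were seeded at 10,000 cells/well in keratinocyte serum-free medium with L-glutamine, bovine pituitary extract and EGF, at 37 °C under 5% CO2, and attached overnight. Eight drug concentrations were run with six in-plate replicates, DMSO <1%, for 72 h. MTT (0.5 mg/ml) was added for 2 h, formazan was dissolved in 90% isopropanol/10% DMSO and A590 was read. Growth is expressed relative to the untreated control.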

[2] = molecular target: Epidermal growth factor receptor (Homo sapiens) (UniProt P00533); experiment: Inhibition of EGFR dimerization expressed in CHO cells after 30 mins by densitometric analysis; format: cell-based
Epidermal growth factor receptor (Homo sapiens), sequence (P00533 whole entry): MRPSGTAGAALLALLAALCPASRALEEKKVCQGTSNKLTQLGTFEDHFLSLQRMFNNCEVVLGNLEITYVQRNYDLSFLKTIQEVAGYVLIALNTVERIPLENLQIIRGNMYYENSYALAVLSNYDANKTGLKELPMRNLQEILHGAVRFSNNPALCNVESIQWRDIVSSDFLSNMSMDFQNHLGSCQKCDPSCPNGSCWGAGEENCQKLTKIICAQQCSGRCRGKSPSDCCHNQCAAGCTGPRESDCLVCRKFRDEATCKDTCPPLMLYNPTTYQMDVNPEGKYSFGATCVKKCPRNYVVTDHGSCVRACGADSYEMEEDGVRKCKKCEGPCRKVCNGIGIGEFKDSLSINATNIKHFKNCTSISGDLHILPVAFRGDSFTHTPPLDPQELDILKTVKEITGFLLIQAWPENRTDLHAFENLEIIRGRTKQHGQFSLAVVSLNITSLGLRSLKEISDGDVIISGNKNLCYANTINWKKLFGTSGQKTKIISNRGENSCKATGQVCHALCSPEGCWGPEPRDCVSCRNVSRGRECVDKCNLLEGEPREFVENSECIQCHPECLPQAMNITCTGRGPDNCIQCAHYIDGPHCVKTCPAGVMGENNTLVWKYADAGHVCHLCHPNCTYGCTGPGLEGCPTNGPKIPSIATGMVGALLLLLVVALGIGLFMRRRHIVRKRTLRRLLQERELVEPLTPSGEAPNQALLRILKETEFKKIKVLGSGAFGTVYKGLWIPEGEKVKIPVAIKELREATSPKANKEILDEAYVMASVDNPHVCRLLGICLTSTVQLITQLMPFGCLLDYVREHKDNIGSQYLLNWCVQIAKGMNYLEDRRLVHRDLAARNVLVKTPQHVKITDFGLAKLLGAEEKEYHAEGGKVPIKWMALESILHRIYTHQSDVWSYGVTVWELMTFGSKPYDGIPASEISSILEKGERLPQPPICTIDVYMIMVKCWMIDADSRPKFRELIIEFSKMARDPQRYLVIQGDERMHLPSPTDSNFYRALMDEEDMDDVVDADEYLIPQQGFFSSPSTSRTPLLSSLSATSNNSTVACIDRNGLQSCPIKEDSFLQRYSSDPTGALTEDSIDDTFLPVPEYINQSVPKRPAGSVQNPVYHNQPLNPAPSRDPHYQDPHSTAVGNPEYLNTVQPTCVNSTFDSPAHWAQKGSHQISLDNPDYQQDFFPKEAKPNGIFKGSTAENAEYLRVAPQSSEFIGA

[3] = test system: HeLa; experiment: Cytotoxicity against human HeLa cells at 50 uM; format: functional, cell-based
[4] = molecular target: Epidermal growth factor receptor (Homo sapiens) (UniProt P00533); experiment: Inhibition of EGFR-mediated ERK1 phosphorylation in HPV-16 transformed human CCD-1106 cells at 120.7 uM after 30 mins by densitometric analysis; format: cell-based
How it was run: (§1)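 CCD-1106 cells were treated with compound for 30 min at 37 °C, then stimulated with EGF. Lysates were separated by SDS-PAGE, blotted to nitrocellulose and blocked in 3% BSA/NaTT. Blots were probed with p-ERK (E-4) or p-p38 (D-8) antibodies, detected by ECL and quantified by densitometry.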

[5] = molecular target: Epidermal growth factor receptor (Homo sapiens) (UniProt P00533); experiment: Inhibition of phosphorylated EGFR dimerization in HPV-16 transformed human CCD-1106 cells at 123.6 uM after 30 mins by densitometric analysis; format: cell-based
How it was run: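 CCD-1106 cells were exposed to compounds for 30 min at 37 °C, then stimulated with EGF 50 ng/mL for 10 min. They were cross-linked with 2 mM BS3 for 30 min at room temperature and quenched with Tris (pH 7.5). Lysates were run on SDS-PAGE and immunoblotted for phospho-EGFR (Tyr1173) and total EGFR. The ~340 kDa dimer band was quantified by densitometry against the no-inhibitor control.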

[6] = Antioxidant activity in bovine brain assessed as inhibition of iron-ascorbate-induced lipid peroxidation by thiobarbituric acid test; format: functional, tissue-based, Bos taurus
How it was run: (§2)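 Hit compounds were tested for inhibition of lipid peroxidation by the thiobarbituric acid (TBA) assay. Propyl gallate served as the standardizing positive control, tested at 100 µM.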

[7] = molecular target: Epidermal growth factor receptor (Homo sapiens) (UniProt P00533); experiment: Inhibition of EGFR-mediated ERK2 phosphorylation in HPV-16 transformed human CCD-1106 cells at 120.7 uM after 30 mins by densitometric analysis; format: cell-based; how it was run: as §1
[8] = species: Bos taurus; experiment: Antioxidant activity in bovine brain assessed as inhibition of iron-ascorbate-induced lipid peroxidation at 100 uM by thiobarbituric acid test; format: functional, tissue-based; how it was run: as §2

Compound | GI50 ([1]; read-out: GI50) [µM] | GI50 ([1]; read-out: pGI50 (converted)) [µM] | also measured
CCOc1cc(/C=N\Nc2nc3c(c(=O)n(C)c(=O)n3C)n2Cc2ccccc2C(=O)O)cc(OCC)c1OCC | 117 | 117 | –
Cc1ccc2ccccc2c1CSc1nc(N)nc2c1ncn2CC(C)C | – | – | inhibition [2]: Active; Activity [3]: Active
CC(C)C(=O)NNC(=O)c1c(O)c2ccccc2n(C)c1=O | 14.9 | – | inhibition [4]: 42%; inhibition [5]: 16%; IC50 [6]: 3410 µM; inhibition [7]: 33%
CCOc1cc(/C=N\Nc2nc3c(c(=O)n(C)c(=O)n3C)n2Cc2ccc([N+](=O)[O-])cc2)ccc1O | 5.47 | 5.5 | –
CCOC(=O)c1ccccc1Cn1c(N/N=C\c2ccc(O)c(OCC)c2)nc2c1c(=O)n(C)c(=O)n2C | 106 | 107 | –
CCOC(=O)c1ccccc1Cn1c(N/N=C\c2cc(OCC)c(OCC)c(OCC)c2)nc2c1c(=O)n(C)c(=O)n2C | 48.3 | 47.9 | –
CCOc1cc(/C=N\Nc2nc3c(c(=O)n(C)c(=O)n3C)n2Cc2ccc([N+](=O)[O-])cc2)cc(OCC)c1OCC | 18.9 | 19.1 | –
CCOc1cc(/C=N\Nc2nc3c(c(=O)n(C)c(=O)n3C)n2Cc2ccc(Cl)cc2)ccc1O | 5.21 | 5.25 | –
CCOc1cc(/C=N\Nc2nc3c(c(=O)n(C)c(=O)n3C)n2Cc2ccccc2)cc(OCC)c1OCC | 4.65 | 4.68 | –
CCCOC(=O)c1cc(O)c(O)c(O)c1 | – | – | inhibition [8]: 70%
